Experimental data of several laboratories.
Protocols differ between the studies behind these lines.
Target: MAP kinase-interacting serine/threonine-protein kinase 1 (MKNK1, Homo sapiens, UniProt Q9BUB5)

O=C(Nc1ccc(Oc2ccc(F)cc2)cc1)N1CCc2ncccc2[C@H]1c1ccc(F)cc1 — remaining binding (cell-free assay, competition with immobilised ligand; 1 µM): 95%
Nc1nc(NC2CCCCC2)sc1C(=O)c1ccccc1 — remaining activity (enzyme activity, inhibitor; 10 µM): 105%
CC(C)(C)c1nc2c(s1)c1nc(N)ncc1c1ccc(NS(=O)(=O)c3c(F)cccc3F)c(F)c12 — remaining activity (enzyme activity, inhibitor, radiometric; 1 µM): 117%
CC(C)(C)C(=O)c1sc(NC2CCCCC2)nc1N — remaining activity (enzyme activity, inhibitor; 10 µM): 105%
CCC(=O)N[C@@H]1CC[C@H](C(=O)N(C)c2ccc(-c3nc4ccccc4o3)cc2)C1 — remaining binding (cell-free assay, competition with immobilised ligand; 1 µM): 95%
O=C1NC(=O)c2cc(Nc3ccc(F)cc3)c(Nc3ccc(F)cc3)cc21 — remaining signal (cell-free assay; 0.5 µM): 103%
CNC(=O)c1ccc(Nc2ncc(C(F)(F)F)c(NCc3nccnc3N(C)S(C)(=O)=O)n2)cc1 — remaining binding (cell-free assay, competition with immobilised ligand; 0.1 µM): 83%
CN(c1ncccc1CNc1nc(Nc2ccc3c(c2)CC(=O)N3)ncc1C(F)(F)F)S(C)(=O)=O — inhibition (enzyme activity, inhibitor; 1 µM): 3.8%
Oc1cccc(-c2nc(N3CCOCC3)c3oc4ncccc4c3n2)c1 — remaining activity (enzyme activity, inhibitor; 10 µM): 97%
CC(C)(O)[C@H]1CC[C@H](Nc2ccc3ncc(-c4cccc(C(F)(F)F)c4)n3n2)CC1 — remaining activity (enzyme activity, inhibitor; 1 µM): 73.7%
N#CCCc1ccc2c(c1)-c1[nH]c3ccc([N+](=O)[O-])cc3c1CC(=O)N2 — remaining signal (cell-free assay; 0.5 µM): 66.7%
COc1ccc2c(c1)O[C@H](c1ccc(OC)c(OC)c1)C[C@@H]2NC(=O)C1(c2ccc3c(c2)OC(F)(F)O3)CC1 — remaining binding (cell-free assay, competition with immobilised ligand; 1 µM): 81%
O=C(Nc1cnn(-c2csc(C(=O)NC3COC3)c2)c1)Nc1c(F)cccc1Cl — remaining activity (enzyme activity, inhibitor; 5 µM): 103%
COc1cc2ncnc(Nc3ccc(Oc4ccccc4)cc3C)c2cc1OC — inhibition (enzyme activity, inhibitor; 1 µM): 2%
COc1cc(/C=C/C(=O)CC(=O)/C=C/c2ccc(O)c(OC)c2)ccc1O — activity vs control (enzyme activity, inhibitor; 1 µM): 112%
COc1cc(Nc2cnc(C#N)c(O[C@H](C)CN(C)C)n2)ncc1-c1cnn(C)c1 — remaining activity (enzyme activity, inhibitor, radiometric; 10 µM): 90%
FC(F)(F)Oc1cccc(-c2cnc3ccc(-c4ccncc4)nn23)c1 — activity vs control (enzyme activity, inhibitor, radiometric; 1 µM): 75%
O=C(O)[C@H]1[C@H](Cn2nnc3ccccc3c2=O)CC[C@@H]1C(=O)c1ccc(OCCC2CCOCC2)cc1 — remaining binding (cell-free assay, competition with immobilised ligand; 1 µM): 96%
O=C(CSc1nc2nccnc2c(=O)n1CCc1ccccc1)Nc1nccs1 — inhibition (enzyme activity, inhibitor; 10 µM): 1%
O=C1Nc2ccc(Cl)cc2C1=Cc1cc(Cl)c(O)c(Cl)c1 — remaining signal (cell-free assay; 0.5 µM): 103%
Cn1nc(C(=O)NCc2ccc(C(=O)O)cc2)cc1-c1ccc2[nH]ccc2c1 — remaining binding (cell-free assay, competition with immobilised ligand; 0.1 µM): 100%
CC/C(=N\NC(=O)NCc1cccc(O)c1)c1ccc(O)c(C)c1O — inhibition (enzyme activity, inhibitor; 0.1 µM): 0.4%
